# Legend:
# [1] = test system: Mus musculus; test: In vivo nicotinic antagonism relative to (+/-)-exo-mecamylamine measured in mice; assay type: functional
# Summary of the method: (§1)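 Mice; antagonist or saline sc 10 min before saline or nicotine ditartrate at its ED84 dose. Spontaneous activity counted in photocell cages, % depression vs saline. Tail-flick latency to heat measured 5 min after nicotine, 10-s cutoff, as % MPE. % antagonism per assay; AD50 with 95% confidence limits by Litchfield-Wilcoxon. Potency ratio = compound AD50 / racemic mecamylamine AD50; relative potency averages both assays.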
# [2] = Partition coefficient (logP); assay type: physicochemical; details: octanol/water
# Summary of the method: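 Octanol-water partition coefficient, calculated (not measured) from structure by the Rekker fragment procedure.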
# [3] = test system: Mus musculus; test: In vivo nicotinic antagonism relative to (+/-)-exo-mecamylamine measured in mice; stimulant; assay type: functional, organism-based; summary of the method: as §1
SMILES,Relative potency [1],logP ([2]; read-out: logP),Relative potency [3],logP [2]
CN(C)C1CC2CCC1(C)C2(C)C (racemic),10.5,3.96,–,–
CNC1C2CCC(C2)C1(C)C (racemic),1.2,3.01,–,–
CNC1C2CCC(C2)C1C (racemic),18.1,2.49,–,–
CNC1CC2CCC1(C)C2(C)C (racemic),8.6,3.53,–,–
CNC1CC2CCC1C2 (racemic),>40,1.97,–,–
CN(C)C1(C)C2CCC(C2)C1(C)C (racemic) [DIMECAMINE],1.5,3.96,–,–
CCNC1C2CCC(C2)C1c1ccccc1 (racemic) [FENCAMFAMIN],–,4.15,Stimulant,–
CNC1(C)C2CCC(C2)C1(C)C (racemic) [MECAMYLAMINE],1,–,–,3.53
"CN[C@@H]1C2(C)CCC(C2)C1(C)C (single isomer, unassigned; (+))",1.2,–,–,–
"CN[C@H]1C2(C)CCC(C2)C1(C)C (single isomer, unassigned; (+))",1.9,–,–,–
"CNC1(C)C2CCC(C2)C1(C)C (single isomer, unassigned; (+)) [MECAMYLAMINE]",3,–,–,–
"CN[C@@H]1C2(C)CCC(C2)C1(C)C (single isomer, unassigned; (-))",1.7,3.53,–,–
"CN[C@H]1C2(C)CCC(C2)C1(C)C (single isomer, unassigned; (-))",6.2,3.53,–,–
"CNC1(C)C2CCC(C2)C1(C)C (single isomer, unassigned; (-)) [MECAMYLAMINE]",1.4,–,–,–

# From ChEMBL document CHEMBL1125614, “Synthesis of 2-exo- and 2-endo-mecamylamine analogues. Structure-activity relationships for nicotinic antagonism in the central nervous system” (J Med Chem, 1991)
